Active and inactive are the calls of the source. No cut-off for these calls is given here.
What was measured:
Type in all cases: nucleic-acid assay
Details in all cases: Bos taurus
Nucleic Acid [1] = test: Binding affinity to calf thymus DNA assessed as increase in viscosity of short, rod-like DNA at compound to DNA ratio of 0.2 to 1.4 by viscometer
Method in brief: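 Viscometer titration of CT-DNA solution (496.2 μmol/L) in phosphate buffer pH 7.2 with increasing compound concentrations. Flow time measured at 25 °C in an Ostwald viscometer, with the same method for each compound.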

Nucleic Acid [2] = test: Binding affinity to calf thymus DNA assessed as melting temperature at 5 to 10 uM by thermal denaturation analysis
Method in brief: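 Thermal melting of CT-DNA (50 μM) in phosphate buffer pH 7.2, with and without compound (5–10 μM). Absorbance at 260 nm followed across temperatures. Tm taken as the point of 50% strand separation, with curve width from the 10–90% absorbance rise.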

Nucleic Acid [3] = test: Binding affinity to calf thymus DNA assessed as hypochromicity at 30 uM by UV-visible absorption spectroscopy
Method in brief: (§1)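 CT-DNA checked for purity by A260/A280; concentration per nucleotide from extinction coefficient at 260 nm (6600 M-1 cm-1). Compound held constant at 30 μM in 50% DMSO/phosphate buffer, pH 7.2 (5 mM in one passage, 0.2 M in another). DNA titrated from 0 to 100 μM, spectra recorded after each addition once equilibrated.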

Nucleic Acid [4] = test: Binding affinity to calf thymus DNA assessed as intrinsic binding constant by UV-visible absorption spectroscopy; method in brief: as §1
Nucleic Acid [5] = test: Binding affinity to calf thymus DNA assessed as bathochromic shift at 30 uM by UV-visible absorption spectroscopy; method in brief: as §1

| SMILES | Activity (Nucleic Acid [1]) | Tm (Nucleic Acid [2]) | Activity (Nucleic Acid [3]) | Kb (Nucleic Acid [4]) | Activity (Nucleic Acid [5]) |
| --- | --- | --- | --- | --- | --- |
| CCCCc1nc(Cl)c([C@@H]2[C@H]3C(C)=NN(c4ccccc4)C3=Nc3c(/N=N/c4ccc(Cl)cc4)c(N)nn32)[nH]1 | Active | 82 °C | Active | 5.7 ×10⁵ /M | Active |
| CCCCc1nc(Cl)c(/C=C2/C(=O)N(c3ccccc3)N=C2C)[nH]1 | Active | 80 °C | Active | 5.21 ×10⁵ /M | Active |

Reference: ChEMBL document CHEMBL2203253, “An ecofriendly synthesis and DNA binding interaction study of some pyrazolo [1,5-a]pyrimidines derivatives” (Bioorg Med Chem Lett, 2012)
